Here are results for 1 compound from ChEMBL document CHEMBL3621164, “Discovery of Triazole CYP11B2 Inhibitors with in Vivo Activity in Rhesus Monkeys” (ACS Med Chem Lett, 2015).

One series deals with Rattus norvegicus. The series can be described thus: Dose normalized AUC in Sprague-Dawley rat at 2 mg/kg, po administered through gavage. It is filed as ADME, organism-based. Particulars: in vivo; call rule not given here.
For series [1], the system named is Rhesus monkey. As to the kind of experiment: Decrease in aldosterone level in iv dosed rhesus monkey plasma by LC/MS method. It is filed as functional, organism-based. As to conditions: Macaca mulatta. The method in brief:
(§1)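 Plasma aldosterone and 11-deoxycortisol quantified by LC–MS at time points up to 180 min postdose; AUCs over that period calculated and compared with baseline.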

A short description of series [2]: Inhibition of rhesus monkey CYP11B2 expressed in V79 cells assessed as aldosterone level after 3 hrs by HTRF assay in presence of 125 nM 11-deoxycorticosterone. It is filed as cell-based. As to conditions: Macaca mulatta, V79, 3 h. (TR-FRET usually uses a lanthanide donor and a delayed reading to cut background.)
In series [3] the test system is Rhesus monkey. As to the kind of experiment: Dose normalized AUC in rhesus monkey at 2 mg/kg administered through gavage. Particulars: in vivo, po. It counts as ADME, organism-based, Macaca mulatta.
For series [4], the system named is Plasma. As to the kind of experiment: Free plasma concentration in rhesus monkey at 1 mg/kg, iv measured 90 mins post dose by LC/MS method. Particulars: in vivo, 1.5 h. It counts as ADME, organism-based, Macaca mulatta. The method in brief:
(§2)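 Anesthetized rhesus monkeys dosed i.v.; plasma drug concentration measured 90 min postdose. Free (unbound) concentration calculated from total plasma level using the free fraction determined in rhesus plasma.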

Series [5] concerns Plasma. The series can be described thus: Fraction unbound in iv dosed rhesus monkey plasma measured 90 mins post dose by LC/MS method. It counts as ADME, organism-based, Macaca mulatta. As to conditions: in vivo, 1.5 h.
Series [6] relates to Rhesus monkey. The series can be described thus: Decrease in aldosterone level in rhesus monkey plasma at 0.1 mg/kg, iv by LC/MS method. It is filed as functional. Particulars: Macaca mulatta. Summed up:
as §1

The nature of series [7]: Plasma clearance in rhesus monkey at 2 mg/kg administered through gavage by LC-MS/MS method. It counts as ADME, organism-based, Macaca mulatta. Particulars: po.
Series [8] relates to Rhesus monkey. The series can be described thus: Decrease in aldosterone level in rhesus monkey plasma at 1 mg/kg, iv by LC/MS method. It counts as functional. As to conditions: Macaca mulatta. The method in brief:
as §1

A short description of series [9]: Plasma clearance in Sprague-Dawley rat at 2 mg/kg, po administered through gavage by LC/MS/MS method. It is filed as ADME, organism-based.
Series [10] is described as follows: Oral bioavailability in rhesus monkey at 2 mg/kg administered through gavage. Particulars: in vivo. It counts as ADME, organism-based, Macaca mulatta.
Series [11] has as its system Plasma. The series can be described thus: Free plasma concentration in rhesus monkey at 0.3 mg/kg, iv measured 90 mins post dose by LC/MS method. Particulars: in vivo, 1.5 h. It is filed as ADME, organism-based, Macaca mulatta. The method in brief:
as §2

The nature of series [12]: Half life in rhesus monkey at 2 mg/kg administered through gavage. It counts as ADME, organism-based, Macaca mulatta. Particulars: in vivo, po.
In series [13] the target is T1, Cytochrome P450 11B2, mitochondrial (Homo sapiens, UniProt P19099).
T1 sequence (P19099 whole entry): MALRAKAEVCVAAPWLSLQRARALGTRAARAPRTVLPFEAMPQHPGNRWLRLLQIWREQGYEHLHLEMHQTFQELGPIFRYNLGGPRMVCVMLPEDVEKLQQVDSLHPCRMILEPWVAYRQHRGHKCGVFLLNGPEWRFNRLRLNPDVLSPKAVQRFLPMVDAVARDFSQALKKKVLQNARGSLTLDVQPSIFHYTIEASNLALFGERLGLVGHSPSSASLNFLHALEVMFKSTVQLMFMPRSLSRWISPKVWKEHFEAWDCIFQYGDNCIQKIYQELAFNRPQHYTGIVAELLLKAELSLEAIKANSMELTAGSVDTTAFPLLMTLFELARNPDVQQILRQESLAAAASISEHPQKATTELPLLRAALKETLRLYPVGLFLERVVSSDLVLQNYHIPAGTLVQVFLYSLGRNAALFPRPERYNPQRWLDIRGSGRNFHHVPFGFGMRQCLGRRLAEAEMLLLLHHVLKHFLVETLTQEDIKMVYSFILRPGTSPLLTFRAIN
As to the kind of experiment: Inhibition of human CYP11B2 expressed in V79 cells assessed as aldosterone level after 3 hrs by HTRF assay in presence of 125 nM 11-deoxycorticosterone. It counts as cell-based.

The nature of series [14]: Lipophilicity, log D of the compound by HPLC. It counts as physicochemical. Summed up: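 Lipophilicity determined experimentally by HPLC.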
The test system of series [15] is Plasma. As to the kind of experiment: Free plasma concentration in rhesus monkey at 0.1 mg/kg, iv measured 90 mins post dose by LC/MS method. It counts as ADME, organism-based, Macaca mulatta. As to conditions: in vivo, 1.5 h. The method in brief:
as §2

The nature of series [16]: Oral bioavailability in Sprague-Dawley rat at 2 mg/kg administered through gavage. It counts as ADME, organism-based. As to conditions: in vivo.
The next series is filed under the species Homo sapiens. The series can be described thus: Selectivity index, ratio IC50 for human CYP11B1 to IC50 for human CYP11B2. The method in brief: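 Ratio of human CYP11B1 IC50 to human CYP11B2 IC50; each IC50 calculated from n ≥ 2 determinations.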
The target in the next series is T2, Aromatase (Homo sapiens, UniProt P11511).
T2 sequence (P11511 whole entry): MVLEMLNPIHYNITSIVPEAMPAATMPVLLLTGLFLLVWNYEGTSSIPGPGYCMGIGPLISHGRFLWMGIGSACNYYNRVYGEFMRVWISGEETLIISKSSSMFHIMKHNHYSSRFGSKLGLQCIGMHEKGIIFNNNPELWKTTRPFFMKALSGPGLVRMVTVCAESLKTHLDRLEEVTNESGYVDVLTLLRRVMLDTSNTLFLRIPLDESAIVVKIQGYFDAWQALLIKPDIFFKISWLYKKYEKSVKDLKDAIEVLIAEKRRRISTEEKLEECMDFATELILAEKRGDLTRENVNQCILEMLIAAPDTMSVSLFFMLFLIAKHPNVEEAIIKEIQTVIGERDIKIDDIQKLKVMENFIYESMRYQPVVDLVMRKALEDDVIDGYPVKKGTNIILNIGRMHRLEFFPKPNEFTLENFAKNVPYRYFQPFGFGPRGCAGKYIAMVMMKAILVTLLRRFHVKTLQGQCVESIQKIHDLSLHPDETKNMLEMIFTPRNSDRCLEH
The series can be described thus: Inhibition of human CYP19.

Series [17] concerns the target T3, Cytochrome P450 11B2, mitochondrial (Rattus norvegicus, UniProt P30099).
T3 sequence (P30099 whole entry): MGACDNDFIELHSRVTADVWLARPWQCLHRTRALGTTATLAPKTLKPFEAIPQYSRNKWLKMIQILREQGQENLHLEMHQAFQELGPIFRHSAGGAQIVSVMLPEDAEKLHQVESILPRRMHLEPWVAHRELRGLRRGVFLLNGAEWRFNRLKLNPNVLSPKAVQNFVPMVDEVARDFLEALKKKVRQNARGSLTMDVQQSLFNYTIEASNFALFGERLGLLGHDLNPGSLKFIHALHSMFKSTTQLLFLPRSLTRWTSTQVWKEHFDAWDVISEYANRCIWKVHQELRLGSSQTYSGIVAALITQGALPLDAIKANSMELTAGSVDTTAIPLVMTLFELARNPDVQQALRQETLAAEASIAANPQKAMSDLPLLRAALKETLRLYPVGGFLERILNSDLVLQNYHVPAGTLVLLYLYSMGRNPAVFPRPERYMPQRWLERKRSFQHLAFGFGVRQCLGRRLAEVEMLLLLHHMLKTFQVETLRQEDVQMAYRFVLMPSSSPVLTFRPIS
The series can be described thus: Inhibition of rat CYP11B2 expressed in V79 cells assessed as aldosterone level after 3 hrs by HTRF assay in presence of 500 nM 11-deoxycorticosterone. It counts as cell-based. As to conditions: v79, 3 h.

A word on the IC50: it is the concentration that inhibits the measured activity by half. What is called inhibition in vivo is the percentage by which the read-out fell short of the control. As usually defined, the CL/F is clearance divided by bioavailability, as obtained after extravascular dosing. The term bioavailability denotes the share of a dose that reaches the circulation, judged against a reference dose that is usually intravenous. A word on the half-life: it is the time in which the quantity being followed falls by half. One may read the logD as the decadic logarithm of the distribution of all forms, ionised or not, between an organic phase and buffer at a given pH. In the case of `Cc1nnc2n1-c1ccc(-c3cncc([C@](C)(O)C(F)(F)F)c3)cc1CC2`, the AUC/dose in the series on Rattus norvegicus stood at 1.88 µM·kg·h/mg. For the same compound, the inhibition result in the series with Rhesus monkey [1] was “Dose-dependent effect”. Further, the IC50 in series [2] was 0.012 µM; in series [13] it was 0.064 µM; at Aromatase it was over 30 µM. Further, the AUC with Rhesus monkey [3] worked out at 16.26 µM·kg·h/mg. Further, the “Cp(f)” value in the series on Plasma [4] was 279 nM; in the series on Plasma [11], 73 nM; in the series on Plasma [15] it was 19 nM. In the series on Plasma [5], this compound came in with a Fu of 31%. The inhibition in vivo at 0.1 mg/kg in the series with Rhesus monkey [6] worked out at 48%. Further, the results for the CL/F in [7] and in [9] were 3 mL/min/kg and 21 mL/min/kg, respectively. Further, the inhibition in vivo at 1 mg/kg in the series on Rhesus monkey [8] came to 98%. For the same compound, the bioavailability in [10] is 100%; in series [16] it was 87%. Besides, the half-life in [12] was 7.8 h. Further, the logD in [14] came out at 1.2. In addition, in the series filed under Homo sapiens, the Ratio IC50 turned out to be 69. Further, the “inhibition (INH)” value in series [17] is on record as “Active”.
